Source: PubChem BioAssay
This is one part of the list. Active and inactive are the calls of the source.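 The calls were made as follows: active = mean percent inhibition of duplicate wells above the buffer-only control mean plus 3 SD of those controls; inactive = the rest.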

Target: Potassium voltage-gated channel subfamily E member 1 (Homo sapiens) + Potassium voltage-gated channel subfamily KQT member 1 (Homo sapiens) (UniProt P15382+P51787)
Assay: KCNQ1/KCNE1 channel inhibition, selectivity assay for KCNQ1 inhibitor project, CHO-K1 cells, thallium flux, FluxOR (AID 652147)
Conditions: FluxOR thallium flux fluorescence, at 10 µM
How it was run: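 System: cells expressing KCNQ1/KCNE1 channels; timing: 20 min compound pre-incubation at room temperature; technique: FluxOR thallium influx fluorescence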

Chain of Potassium voltage-gated channel subfamily E member 1 (Homo sapiens) + Potassium voltage-gated channel subfamily KQT member 1 (Homo sapiens) (P51787 whole entry, looked up): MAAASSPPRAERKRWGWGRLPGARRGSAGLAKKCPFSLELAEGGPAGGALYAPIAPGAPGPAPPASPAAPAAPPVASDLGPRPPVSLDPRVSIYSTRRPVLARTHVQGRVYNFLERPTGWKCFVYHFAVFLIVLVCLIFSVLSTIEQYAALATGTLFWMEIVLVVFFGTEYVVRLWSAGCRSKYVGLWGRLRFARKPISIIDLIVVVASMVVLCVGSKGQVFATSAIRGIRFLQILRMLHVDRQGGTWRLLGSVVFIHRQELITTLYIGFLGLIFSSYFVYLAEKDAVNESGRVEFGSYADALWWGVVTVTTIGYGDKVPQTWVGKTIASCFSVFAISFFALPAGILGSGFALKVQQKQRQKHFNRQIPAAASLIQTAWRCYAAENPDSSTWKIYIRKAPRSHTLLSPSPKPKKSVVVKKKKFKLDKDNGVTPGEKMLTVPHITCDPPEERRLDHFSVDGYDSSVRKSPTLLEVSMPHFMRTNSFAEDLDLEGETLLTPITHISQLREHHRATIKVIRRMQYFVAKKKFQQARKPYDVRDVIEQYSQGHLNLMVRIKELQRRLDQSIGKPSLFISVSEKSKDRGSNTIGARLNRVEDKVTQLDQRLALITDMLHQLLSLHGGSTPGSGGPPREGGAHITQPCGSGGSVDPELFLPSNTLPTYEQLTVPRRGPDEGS

outcome, inactive:
CCc1ccc(-c2nn(-c3ccccc3)cc2CSC(=N)N)cc1
S=C(NCc1ccc(Cl)cc1)NC12CC3CC(CC(C3)C1)C2
FC(F)(F)c1cccc(NC(=S)Nc2cccc(Cl)c2)c1
Cc1ccc2nc(C)c3c(c2c1)N(c1ccccc1)CC3
